The values that follow come from ChEMBL document CHEMBL1629552, “In vitro and in vivo treatments of echinococcus protoscoleces and metacestodes with artemisinin and artemisinin derivatives” (Antimicrob Agents Chemother, 2008).

Activity calls are given as the source filed them. The rule behind the calls is not given here.

The test system of data set [1] is Echinococcus granulosus. The experiment in a line: Antimicrobial activity against Echinococcus granulosus protoscoleces assessed as reduction in protoscoleces viability at 40 uM by trypan blue exclusion assay. It is filed as functional. In outline: (§1)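 E. granulosus protoscoleces were isolated and kept in vitro per earlier work. Compounds from 10 mM DMSO stocks were added at 4, 10 and 40 μM, with nitazoxanide as positive control and DMSO as solvent control. Viability was scored microscopically by trypan blue exclusion over days of culture. The experiment was repeated three times.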

In data set [2] the test system is Echinococcus granulosus. The data set is described as follows: Antimicrobial activity against Echinococcus granulosus protoscoleces assessed as reduction in protoscoleces viability at 10 uM by trypan blue exclusion assay. It counts as functional. An outline of the steps:
as §1

In data set [3] the test system is Echinococcus multilocularis. The experiment in a line: Antimicrobial activity against Echinococcus multilocularis metacestode assessed as increase in alkaline phosphatase activity at 40 uM within 4 days. It is filed as functional, organism-based. In outline: (§2)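 In vitro-cultured E. multilocularis metacestode vesicles were treated for 12 days with compounds at 40 μM (10 mM DMSO stocks). Albendazole was the positive control and matching DMSO the negative control. Culture supernatant was sampled daily and stored at −20°C, and parasite alkaline phosphatase (EmAP) activity was assayed at the time points shown.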

Data set [4] has as its system Echinococcus multilocularis. The data set is described as follows: Antimicrobial activity against Echinococcus multilocularis metacestode assessed as loss of multicellular structure of germinal layer by transmission electron microscopy. It counts as functional, organism-based.
In data set [5] the test system is Echinococcus multilocularis. The experiment in a line: Antimicrobial activity against Echinococcus multilocularis -infected in BALB/c mouse assessed as parasite weight at 200 mg/kg body weight intragastrically administered 8 weeks post-infecion (reference value: 5.71+/-1.79 g). It is filed as functional. The following applies: route intragastric.
The species entered for another data set is Mus musculus. The experiment in a line: Toxicity against Echinococcus multilocularis -infected in BALB/c mouse assessed as adverse effect. It is filed as organism-based. The following applies: in vivo.
Data set [6] relates to Echinococcus granulosus. The experiment in a line: Antimicrobial activity against Echinococcus granulosus metacestode assessed as loss of multicellular structure of germinal layer by transmission electron microscopy. It is filed as functional.
Data set [7] relates to Echinococcus multilocularis. The experiment in a line: Antimicrobial activity against Echinococcus multilocularis metacestode assessed as increase in alkaline phosphatase activity at 40 uM.
Data set [8] deals with Echinococcus granulosus. The experiment in a line: Antimicrobial activity against Echinococcus granulosus protoscoleces assessed as reduction in protoscoleces viability at 40 uM upto 2 days by trypan blue exclusion assay. It counts as functional. In outline:
as §1

In data set [9] the test system is Echinococcus granulosus. The data set is described as follows: Antimicrobial activity against Echinococcus granulosus protoscoleces assessed as reduction in protoscoleces viability at 40 uM after 6 days by trypan blue exclusion assay. It is filed as functional. An outline of the steps:
as §1

For data set [10], the system named is Echinococcus multilocularis. The experiment in a line: Antimicrobial activity against Echinococcus multilocularis metacestode assessed as increase in alkaline phosphatase activity at 40 uM after 8 days. It counts as functional, organism-based. In outline: as §2

Regarding `C[C@H]1[C@H](OC(=O)CCC(=O)O)O[C@@H]2O[C@@]3(C)CC[C@H]4[C@H](C)CC[C@@H]1[C@@]24OO3` [ARTESUNATE], the result (with Echinococcus granulosus [1]; in data set [3]; in [4]; in the data set on Echinococcus granulosus [6]) was Active. The outcome (with Echinococcus granulosus [2]; in data set [7]) was inactive. In addition, the Activity in [5] was 4.6 g; in the data set filed under Mus musculus, “Non-toxic”.

As for `C[C@H]1[C@@H](O)O[C@@H]2O[C@@]3(C)CC[C@H]4[C@H](C)CC[C@@H]1[C@@]24OO3` [ARTENIMOL], the outcome (with Echinococcus granulosus [1]; in data set [4]; in [10]; in the data set on Echinococcus granulosus [6]) was Active. In addition, the outcome (in the data set with Echinococcus granulosus [2]; in the data set on Echinococcus granulosus [8]; in [7]) was inactive. For the same compound, the Activity in [5] is listed as 4.11 g; in the data set listed under Mus musculus it was “Non-toxic”; with Echinococcus granulosus [9] it was 90%.

Consider `CC(=O)Oc1ccccc1C(=O)Nc1ncc([N+](=O)[O-])s1`, for which the outcome in the data set on Echinococcus granulosus [2] was Active.

For `CCCSc1ccc2[nH]c(NC(=O)OC)nc2c1` [ALBENDAZOLE], in data set [5], the Activity is 2.96 g.

For the compound `C[C@@H]1CC[C@H]2[C@@H](C)C(=O)O[C@@H]3O[C@@]4(C)CC[C@@H]1[C@]32OO4`, the result (in the data set on Echinococcus granulosus [1]; in data set [3]; in data set [7]) was inactive.

As for `CO[C@H]1O[C@@H]2O[C@@]3(C)CC[C@H]4[C@H](C)CC[C@@H]([C@H]1C)[C@@]24OO3`, the outcome (with Echinococcus granulosus [1]; in data set [3]; in data set [7]) was inactive.
